# According to ChEMBL document CHEMBL1143381 (J Med Chem, 2009):
# Activity calls are given as the source filed them. No cut-off for these calls is given here.
# Assays:
# K562 [1] = test: Reversal of P-glycoprotein-mediated multidrug resistance in human anthracycline-resistant K562 cells assessed as drug level causing 50% increase in nuclear concentration of pirarubicin by spectrofluorimetry; assay type: cell-based
# Method in brief: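 K562/DOX cells were grown in RPMI 1640 with 10% FCS at 37 °C, 5% CO2, and kept resistant by a monthly 3-day exposure to 400 nM doxorubicin. Cultures were started at 5 × 10^5 cells/mL and used 24 h later. Pirarubicin uptake was followed as fluorescence decrease at 590 nm (ex 480 nm) in 2 mL buffer at 37 °C.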
# K562 [2] = test: Cytotoxicity against human doxorubicin-sensitive K562 cells after 72 hrs by MTT assay; assay type: functional, cell-based; settings: K562, 72 h
# Method in brief: (§1)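 MTT assay: cells seeded at 3000/well with doxorubicin (0.001–0.1 µM in K562; 0.1–10 µM in K562/DOX), alone or with modulator, for 72 h at 37 °C. Doxorubicin IC50 is the 50% drop in MTT conversion versus untreated cells, read from plots. RF is the IC50 without modulator divided by the IC50 with modulator. Values are mean ± SE of ≥3 runs, or mean of two runs, in quadruplicate cultures.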
# K562 [3] = test: Cytotoxicity against human doxorubicin-resistant K562 cells expressing Pgp after 72 hrs by MTT assay; assay type: functional, cell-based; settings: K562, 72 h; method in brief: as §1
# K562 [4] = test: Cytotoxicity against human doxorubicin-resistant K562 cells expressing Pgp assessed as cell viability by trypan blue exclusion assay; assay type: functional
# K562 [5] = test: Potentiation of doxorubicin-induced growth inhibition in human doxorubicin-resistant K562 cells expressing Pgp at 1 uM after 72 hrs by MTT assay; assay type: functional, cell-based; method in brief: as §1
# K562 [6] = test: Potentiation of doxorubicin-induced growth inhibition in human doxorubicin-resistant K562 cells expressing Pgp at 3 uM after 72 hrs by MTT assay; assay type: functional, cell-based; method in brief: as §1
smiles,measurement,setting,value
COc1ccc(C(C#N)(CCCNCc2c3ccccc3cc3ccccc23)C(C)C)cc1OC (configuration not stated),Activity,K562 [1],0.05 µM
COc1cccc2c1C(=O)c1c(O)c3c(c(O)c1C2=O)C[C@@](O)(C(=O)CO)C[C@@H]3O[C@H]1C[C@H](N)[C@H](O)[C@H](C)O1 [DOXORUBICIN],IC50,K562 [2],32 nM
same,IC50,K562 [3],2840 nM
COc1ccc(CCN(C)CCCC(C#N)(c2ccc(OC)c(OC)c2)C(C)C)cc1OC (configuration not stated),Activity,K562 [4],>95%
same,Activity,K562 [5],Active
same,Activity,K562 [6],Active
COc1cc(C(=O)OCCCN(C)CCCOC(=O)c2c3ccccc3cc3ccccc23)cc(OC)c1OC,Activity,K562 [1],0.6 µM
